Laboratory results as given in ChEMBL document CHEMBL4396917, “Synthesis and biological evaluation of novel benzylidene-succinimide derivatives as noncytotoxic antiangiogenic inhibitors with anticolorectal cancer activity in vivo” (Eur J Med Chem, 2019).
Calls of active or inactive are those of the source. The rule behind the calls is not given here.

Assays:
SW480 = assay: Cytotoxicity against human SW480 cells assessed as reduction in cell growth after 72 hrs by MTT assay; assay type: cell-based; details: SW480, 72 h
Chorioallantoic membrane = assay: Antiangiogenic activity in Leghorn chicken fertilized egg chorioallantoic membrane at 10 nM/egg measured after 48 hrs by CAM assay; assay type: functional, tissue-based; details: Gallus gallus
In short: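 Fertile Leghorn eggs incubated at 37.8°C, 40% humidity; window opened on day 7; compound, sunitinib or 0.9% NaCl mixed with DMSO applied on filter paper onto CAM; 48 h incubation, methanol fixation, photography; nascent vessels counted.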

HT-29 [1] = assay: Cytotoxicity against human HT-29 cells assessed as reduction in cell growth after 72 hrs by MTT assay; assay type: cell-based; details: HT-29, 72 h
PC-3 = assay: Cytotoxicity against human PC3 cells assessed as reduction in cell growth after 72 hrs by MTT assay; assay type: cell-based; details: PC-3, 72 h
HUVEC [2] = assay: Antiinvasive activity in HUVEC assessed as inhibition of VEGF-induced cell invasion at 1 uM after 6 hrs by crystal violet staining based transwell assay relative to control; assay type: functional; details: Homo sapiens
In short: (§1)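 Transwell: 1×10⁴ HUVECs in serum-free M200 in top chamber with vehicle or compound; bottom chamber M200 with 10% FBS; 6 h at 37°C; cells on membrane underside fixed in 4% paraformaldehyde, stained 0.1% crystal violet, imaged and counted.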

HUVEC [3] = assay: Antiinvasive activity in HUVEC assessed as inhibition of VEGF-induced cell invasion at 20 uM after 6 hrs by crystal violet staining based transwell assay relative to control; assay type: functional; details: Homo sapiens; in short: as §1
HUVEC [4] = assay: Antiangiogenic activity in HUVEC assessed as inhibition of VEGF-induced capillary like tube formation at 5 uM preincubated with VEGF for 20 mins followed by compound addition measured after 6 hrs by matrigel based tube formation assay relative to control; assay type: functional; details: Homo sapiens
In short: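 Matrigel (100 μL) set 1 h at 37°C; 2×10⁴ HUVECs in M200 with 10% FBS added per well plus 10 ng/mL VEGF; compound added after 20 min; incubated 6 h at 37°C, then capillary-like structures photographed.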

HUVEC [5] = assay: Induction of apoptosis in VEGF-stimulated HUVEC assessed as late apoptotic cells at 1 uM after 24 hrs by Annexin V-FITC/propidium iodide staining based flow cytometric analysis (reference value: 11.3%); assay type: cell-based; details: human
In short: (§2)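 HUVECs plated at 5×10^5 per well and treated 24 h with 1, 5, 10 or 20 μM. Detached and adherent cells were pooled, washed in ice-cold PBS and resuspended in fresh medium. 1×10^5 cells were stained with annexin-V-FITC in annexin-V buffer for 20 min in the dark, then PI (50 μg/mL) was added. Read-out by flow cytometry.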

HUVEC [6] = assay: Induction of apoptosis in VEGF-stimulated HUVEC assessed as necrotic cells at 5 uM after 24 hrs by Annexin V-FITC/propidium iodide staining based flow cytometric analysis (reference value: 12.1%); assay type: cell-based; details: human; in short: as §2
[7] = Induction of apoptosis in VEGF-stimulated HUVEC assessed as viable cells at 10 uM after 24 hrs by Annexin V-FITC/propidium iodide staining based flow cytometric analysis (reference value: 69.6%); assay type: cell-based; details: human, read-out: Activity; in short: as §2
HUVEC [8] = assay: Induction of apoptosis in VEGF-stimulated HUVEC assessed as necrotic cells at 10 uM after 24 hrs by Annexin V-FITC/propidium iodide staining based flow cytometric analysis (reference value: 12.1%); assay type: cell-based; details: human; in short: as §2
HUVEC [9] = assay: Induction of apoptosis in VEGF-stimulated HUVEC assessed as necrotic cells at 20 uM after 24 hrs by Annexin V-FITC/propidium iodide staining based flow cytometric analysis (reference value: 12.1%); assay type: cell-based; details: human; in short: as §2
HUVEC [10] = assay: Induction of apoptosis in VEGF-stimulated HUVEC assessed as caspase-3 cleavage at 1 to 20 uM by Western blot analysis; assay type: cell-based; details: human
[11] = Induction of apoptosis in human HT-29 cells assessed as viable cells at 5 uM after 72 hrs by Annexin V-FITC/propidium iodide staining based flow cytometric analysis (reference value: 81.1%); assay type: cell-based; details: read-out: Activity
HT-29 [12] = assay: Induction of apoptosis in human HT-29 cells assessed as necrotic cells at 5 uM after 72 hrs by Annexin V-FITC/propidium iodide staining based flow cytometric analysis (reference value: 1.3%); assay type: cell-based; details: ht-29, 72 h
[13] = target: Vascular endothelial growth factor receptor 2 (Homo sapiens) (UniProt P35968); assay: Inhibition of VEGFR2 in VEGF-stimulated HUVEC assessed as downregulation of FAK phosphorylation at Tyr925 residue at 1 to 10 uM pre-incubated for 2 hrs followed by VEGF stimulation and measured after 15 mins by Western blot analysis; assay type: cell-based
Chain of Vascular endothelial growth factor receptor 2 (Homo sapiens) (P35968 whole entry): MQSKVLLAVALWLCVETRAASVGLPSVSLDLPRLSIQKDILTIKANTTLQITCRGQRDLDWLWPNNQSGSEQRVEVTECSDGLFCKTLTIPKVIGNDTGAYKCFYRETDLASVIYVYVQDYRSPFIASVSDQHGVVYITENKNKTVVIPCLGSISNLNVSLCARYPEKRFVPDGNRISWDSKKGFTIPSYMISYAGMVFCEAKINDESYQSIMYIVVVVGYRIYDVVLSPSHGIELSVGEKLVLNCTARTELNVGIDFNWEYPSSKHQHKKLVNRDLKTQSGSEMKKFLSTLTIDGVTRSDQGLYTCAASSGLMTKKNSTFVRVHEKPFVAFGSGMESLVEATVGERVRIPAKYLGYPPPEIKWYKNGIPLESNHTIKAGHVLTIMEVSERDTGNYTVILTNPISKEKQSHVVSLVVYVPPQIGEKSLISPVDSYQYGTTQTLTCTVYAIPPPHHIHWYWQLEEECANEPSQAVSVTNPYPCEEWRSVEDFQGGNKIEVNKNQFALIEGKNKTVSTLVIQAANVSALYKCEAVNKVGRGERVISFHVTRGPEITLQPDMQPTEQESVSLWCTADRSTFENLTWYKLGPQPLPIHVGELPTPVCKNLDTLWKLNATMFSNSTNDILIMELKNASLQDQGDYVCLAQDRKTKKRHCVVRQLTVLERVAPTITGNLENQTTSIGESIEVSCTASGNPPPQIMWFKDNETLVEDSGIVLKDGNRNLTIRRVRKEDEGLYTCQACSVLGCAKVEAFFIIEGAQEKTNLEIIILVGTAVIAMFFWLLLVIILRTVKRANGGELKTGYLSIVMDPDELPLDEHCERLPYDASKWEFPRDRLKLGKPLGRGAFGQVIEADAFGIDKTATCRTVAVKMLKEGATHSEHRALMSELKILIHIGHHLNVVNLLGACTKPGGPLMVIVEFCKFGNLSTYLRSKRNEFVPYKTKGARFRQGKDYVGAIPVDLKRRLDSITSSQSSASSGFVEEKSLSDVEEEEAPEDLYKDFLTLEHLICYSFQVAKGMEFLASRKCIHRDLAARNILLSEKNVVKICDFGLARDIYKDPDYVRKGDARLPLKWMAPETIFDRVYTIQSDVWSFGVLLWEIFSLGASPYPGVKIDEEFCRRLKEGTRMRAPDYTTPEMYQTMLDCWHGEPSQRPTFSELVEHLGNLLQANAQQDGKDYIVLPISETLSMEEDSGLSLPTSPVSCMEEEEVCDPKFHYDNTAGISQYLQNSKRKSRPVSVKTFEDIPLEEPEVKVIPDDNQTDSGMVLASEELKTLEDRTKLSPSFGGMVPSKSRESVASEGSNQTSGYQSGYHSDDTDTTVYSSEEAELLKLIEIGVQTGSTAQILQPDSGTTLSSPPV

[14] = target: Vascular endothelial growth factor receptor 2 (Homo sapiens) (UniProt P35968); assay: Inhibition of VEGFR2 in VEGF-stimulated HUVEC assessed as downregulation of ERK1/2 phosphorylation at Thr202/Tyr204 residues at 1 to 10 uM pre-incubated for 2 hrs followed by VEGF stimulation and measured after 15 mins by Western blot analysis; assay type: cell-based
In short: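 HUVECs serum-starved overnight, pretreated 2 h with 1, 2.5, 5 or 10 μM compound, then stimulated 15 min with 50 ng/mL VEGF165. Lysed in Tris/EDTA/Triton/deoxycholate/SDS buffer with phosphatase and protease inhibitors. Protein equalized by Bradford, about 20 μg resolved on gradient SDS-PAGE. Blots probed for phospho and total VEGFR2 (Tyr1175), ERK1/2 (Thr202/Tyr204) and AKT (Ser473) against actin, with HRP/ECL detection.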

HT-29 [15] = assay: Inhibition of Akt/mTOR signalling in human HT-29 cells assessed as reduction in mTOR phosphorylation at Ser2448 residue incubated for 24 hrs by immunoblot analysis; assay type: cell-based
In short: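 HT29 cells were exposed to the indicated concentrations for 24 h. Cell lysates were then immunoblotted for the phosphorylated proteins.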

HT-29 [16] = assay: Downregulation of VEGF mRNA expression in human HT-29 cells after 24 hrs by RT-qPCR assay; assay type: functional, cell-based
In short: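 HT29 cells treated with 1, 5, 10 or 20 μM for 24 h; total RNA extracted with TRIzol; SYBR Green qPCR, 40 cycles of 5 s at 95°C and 60 s at 60°C in 20-μL reactions.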

[17] = target: Mitogen-activated protein kinase 3 (Homo sapiens) (UniProt P27361); assay: Inhibition of ERK1 (unknown origin) at 10 uM using myelin basic protein as substrate in presence of [gamma-33P]-ATP by scintillation counting analysis relative to control
Chain of Mitogen-activated protein kinase 3 (Homo sapiens) (P27361 whole entry): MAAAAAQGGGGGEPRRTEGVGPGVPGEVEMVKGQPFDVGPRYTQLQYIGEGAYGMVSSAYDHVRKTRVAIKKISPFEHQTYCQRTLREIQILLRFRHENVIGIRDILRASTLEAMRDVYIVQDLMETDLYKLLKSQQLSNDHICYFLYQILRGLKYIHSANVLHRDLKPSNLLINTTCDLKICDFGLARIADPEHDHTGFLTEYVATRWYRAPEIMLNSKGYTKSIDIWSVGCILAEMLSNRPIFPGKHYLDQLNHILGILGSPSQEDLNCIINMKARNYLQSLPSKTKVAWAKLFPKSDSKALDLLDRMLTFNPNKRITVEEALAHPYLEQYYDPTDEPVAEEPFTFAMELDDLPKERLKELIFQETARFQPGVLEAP
In short: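 Radiometric kinase panel run by a contract lab. Kinase (5–10 mU) in 25 mM Tris pH 7.5, 0.02 mM EGTA, 0.66 mg/mL myelin basic protein, magnesium acetate and [γ-33P]-ATP (about 500 cpm/pmol). Started with Mg-ATP mix, 40 min at room temperature, stopped with 3% phosphoric acid. Spotted on P30 filters, washed in 75 mM phosphoric acid and methanol, scintillation counted. Mean ± SD of three independent experiments.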

HT-29 [18] = assay: Downregulation of MMP9 expression in human HT-29 cells after 24 hrs by immunoblot analysis; assay type: functional, cell-based
HT-29 [19] = assay: Antiangiogenic activity against human HT-29 cells xenografted in mouse assessed as reduction in mean vessel density in tumour at 40 mg/kg, po administered for 7 days measured at 20 days post-treatment; assay type: functional, organism-based
HUVEC [20] = assay: Antimigratory activity in HUVEC assessed as reduction in VEGF-induced cell migration at 1 to 2.5 uM by wound healing assay; details: Homo sapiens, TDE = time-dependent effect

COc1ccc(NC(=O)c2cccc(/C=C3\CC(=O)N(c4ccc(C)cc4)C3=O)c2)cc1
IC50 (SW480): 93 µM
Activity (Chorioallantoic membrane): Active
IC50 (HT-29 [1]): > 100 µM
IC50 (PC-3): > 100 µM
inhibition at 1 µM (HUVEC [2]): 20%
inhibition at 20 µM (HUVEC [3]): 70%
inhibition at 5 µM (HUVEC [4]): 80%
Activity (HUVEC [5]): 10.4%
Activity (HUVEC [6]): 4.8%
viability at 24 h, 10 µM [7]: 72%
Activity (HUVEC [8]): 5.4%
Activity (HUVEC [9]): 5.6%
Activity (HUVEC [10]): Non-Toxic
viability at 72 h, 5 µM [11]: 76.9%
Activity (HT-29 [12]): 0.8%
inhibition [13]: Active
inhibition [14]: Active
inhibition (HT-29 [15]): Dose-dependent effect
inhibition (HT-29 [16]): inactive
inhibition [17]: 50 to 70%
inhibition (HT-29 [18]): Dose-dependent effect
inhibition (HT-29 [19]): Active
inhibition (HUVEC [20]): Tde
